One test concerns NCI-H929. The test is described as follows: Antiproliferative activity against human NCI-H929 cells assessed as inhibition of cell proliferation after 48 hrs by MTT assay. The format is functional, cell-based. The conditions noted are these: NCI-H929, 48 h. Put shortly:
(§1)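 Leukemia/myeloma lines grown in RPMI1640 with 10% FBS at 37 °C, 5% CO2; seeded at 3500–4000 cells/well, cultured overnight, then exposed to serial dilutions for 48 h.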

In the next test the test system is HL-60. In words: Antiproliferative activity against human HL-60 cells assessed as inhibition of cell proliferation after 48 hrs by MTT assay. It counts as functional, cell-based. The conditions noted are these: HL-60, 48 h. Put shortly:
as §1

Another test is filed under the species Homo sapiens. In words: Selectivity ratio of IC50 for HDAC8 (unknown origin) to IC50 for HDAC6 (unknown origin).
In another test the target is Histone deacetylase 1 (Homo sapiens, UniProt Q13547). In words: Inhibition of HDAC1 (unknown origin) using Ac-LeuGlyLys(Ac)-AMC as substrate preincubated for 10 mins followed by substrate addition and further incubated for incubated for 1 hrs by fluorescence microtiter plate reader assay.
Histone deacetylase 1, sequence (Q13547 whole entry): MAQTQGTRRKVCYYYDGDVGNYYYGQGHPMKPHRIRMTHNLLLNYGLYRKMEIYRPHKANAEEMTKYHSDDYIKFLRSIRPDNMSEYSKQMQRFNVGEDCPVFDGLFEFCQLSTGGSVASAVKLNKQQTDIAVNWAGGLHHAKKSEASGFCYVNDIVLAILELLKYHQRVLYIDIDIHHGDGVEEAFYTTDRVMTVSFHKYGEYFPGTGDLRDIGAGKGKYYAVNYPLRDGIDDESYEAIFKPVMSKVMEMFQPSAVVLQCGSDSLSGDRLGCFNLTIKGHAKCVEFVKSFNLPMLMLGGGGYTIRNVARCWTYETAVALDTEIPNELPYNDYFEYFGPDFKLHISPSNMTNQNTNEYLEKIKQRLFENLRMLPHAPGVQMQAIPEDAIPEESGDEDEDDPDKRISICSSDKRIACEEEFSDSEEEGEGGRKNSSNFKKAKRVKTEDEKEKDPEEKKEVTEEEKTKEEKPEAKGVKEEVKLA
Another test deals with HUVEC. The test is described as follows: Cytotoxicity against human HUVEC cells assessed as decrease in cell viability after 48 hrs by MTT assay. It counts as cell-based. Put shortly: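 Normal cells: HUVECs in RPMI1640 with 10% FBS plus 0.1% heparin, GEC-1 in RPMI1640 with 10% FBS. Seeded 8 h, then treated with serial dilutions for 48 h; 0.5% MTT for 4 h, supernatant removed, DMSO added, absorbance read at 570 nm.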
For orientation: Tetrazolium assays rely on reduction of a dye to a coloured formazan, in cell work by metabolically active cells.

Another test concerns Jurkat. In words: Antiproliferative activity against human Jurkat cells assessed as inhibition of cell proliferation after 48 hrs by MTT assay. The format is functional, cell-based. The gist of the method:
as §1

The target of test [1] is T1, Protein deacetylase HDAC6 (Homo sapiens) (UniProt Q9UBN7).
T1 sequence (whole entry): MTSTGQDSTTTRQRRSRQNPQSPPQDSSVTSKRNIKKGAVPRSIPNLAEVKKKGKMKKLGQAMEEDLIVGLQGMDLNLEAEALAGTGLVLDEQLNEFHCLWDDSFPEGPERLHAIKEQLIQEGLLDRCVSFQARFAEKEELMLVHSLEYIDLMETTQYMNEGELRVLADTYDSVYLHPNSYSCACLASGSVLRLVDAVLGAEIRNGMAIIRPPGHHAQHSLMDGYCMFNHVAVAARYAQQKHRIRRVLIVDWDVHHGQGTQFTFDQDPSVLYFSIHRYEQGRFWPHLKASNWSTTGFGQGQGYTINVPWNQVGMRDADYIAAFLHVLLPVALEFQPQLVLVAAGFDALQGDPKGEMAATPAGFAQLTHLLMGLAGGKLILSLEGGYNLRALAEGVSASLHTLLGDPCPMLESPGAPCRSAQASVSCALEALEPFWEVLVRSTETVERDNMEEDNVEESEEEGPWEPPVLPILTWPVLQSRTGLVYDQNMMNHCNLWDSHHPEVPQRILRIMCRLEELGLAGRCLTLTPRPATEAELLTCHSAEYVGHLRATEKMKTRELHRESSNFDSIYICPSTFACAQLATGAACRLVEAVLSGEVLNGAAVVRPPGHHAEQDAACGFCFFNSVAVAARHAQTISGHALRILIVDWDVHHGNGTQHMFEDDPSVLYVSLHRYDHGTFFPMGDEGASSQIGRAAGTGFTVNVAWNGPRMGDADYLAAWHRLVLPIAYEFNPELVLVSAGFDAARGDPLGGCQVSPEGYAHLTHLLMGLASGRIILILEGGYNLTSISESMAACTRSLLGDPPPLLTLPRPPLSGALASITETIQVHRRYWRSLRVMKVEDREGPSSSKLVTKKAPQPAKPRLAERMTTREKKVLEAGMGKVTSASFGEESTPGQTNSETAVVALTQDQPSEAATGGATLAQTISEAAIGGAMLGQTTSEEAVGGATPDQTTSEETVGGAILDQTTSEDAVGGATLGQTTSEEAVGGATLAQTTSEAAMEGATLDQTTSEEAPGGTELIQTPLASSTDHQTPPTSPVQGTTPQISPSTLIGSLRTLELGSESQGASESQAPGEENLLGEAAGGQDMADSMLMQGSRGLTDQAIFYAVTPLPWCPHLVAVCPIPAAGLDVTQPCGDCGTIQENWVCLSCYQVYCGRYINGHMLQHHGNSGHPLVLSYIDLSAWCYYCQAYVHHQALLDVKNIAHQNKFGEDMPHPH
The test is described as follows: Potency index, ratio of tubastatin-A IC50 to test compound IC50 for HDAC6 (unknown origin) using Ac-LeuGlyLy-s(Ac)-AMC as substrate preincubated for 10 mins followed by substrate addition and further incubated for 2 hrs by fluorescence microtiter plate reader assay.

The target of the next test is T2, Histone deacetylase 8 (Homo sapiens, UniProt Q9BY41).
T2 sequence (Q9BY41 whole entry): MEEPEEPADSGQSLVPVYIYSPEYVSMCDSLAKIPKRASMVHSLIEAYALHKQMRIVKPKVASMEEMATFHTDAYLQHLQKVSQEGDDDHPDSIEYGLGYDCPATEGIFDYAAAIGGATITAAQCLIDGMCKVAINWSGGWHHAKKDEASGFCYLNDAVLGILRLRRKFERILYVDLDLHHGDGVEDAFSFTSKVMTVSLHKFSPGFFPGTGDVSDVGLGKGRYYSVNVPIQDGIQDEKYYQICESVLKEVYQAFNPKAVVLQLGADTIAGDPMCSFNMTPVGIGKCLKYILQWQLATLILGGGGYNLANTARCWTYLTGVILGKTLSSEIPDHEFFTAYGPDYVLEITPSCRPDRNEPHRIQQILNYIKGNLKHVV
The test is described as follows: Inhibition of HDAC8 (unknown origin) using Ac-LeuGlyLys(tfa)-AMC as substrate preincubated for 10 mins followed by substrate addition and further incubated for incubated for 1 hrs by fluorescence microtiter plate reader assay.

Another test concerns the target Histone deacetylase 2 (Homo sapiens, UniProt Q92769).

Consider 1 compound from ChEMBL document CHEMBL4842326, “Design, synthesis and biological evaluation of 3, 4-disubstituted-imidazolidine-2, 5-dione derivatives as HDAC6 selective inhibitors” (Eur J Med Chem, 2021).

Histone deacetylase 2, sequence (Q92769 whole entry): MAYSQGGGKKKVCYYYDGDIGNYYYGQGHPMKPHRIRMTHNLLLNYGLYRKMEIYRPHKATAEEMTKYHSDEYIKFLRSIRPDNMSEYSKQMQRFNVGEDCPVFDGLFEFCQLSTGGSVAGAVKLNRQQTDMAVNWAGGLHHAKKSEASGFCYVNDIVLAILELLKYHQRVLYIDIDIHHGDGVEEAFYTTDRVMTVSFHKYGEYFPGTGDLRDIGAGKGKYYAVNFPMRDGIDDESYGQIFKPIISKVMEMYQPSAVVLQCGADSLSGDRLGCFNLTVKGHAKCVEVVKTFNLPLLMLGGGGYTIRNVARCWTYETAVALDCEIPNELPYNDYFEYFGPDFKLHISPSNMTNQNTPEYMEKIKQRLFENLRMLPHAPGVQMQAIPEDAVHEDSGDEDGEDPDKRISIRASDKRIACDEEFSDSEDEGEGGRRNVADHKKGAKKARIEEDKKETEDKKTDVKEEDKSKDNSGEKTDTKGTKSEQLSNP

In general, IC50 refers to the midpoint of a concentration-inhibition curve. Turning to `O=C(NO)c1ccc(CN2C(=O)C(Cc3ccccc3)N(Cc3cccnc3)C2=O)cc1` (racemic), the IC50 in the test with NCI-H929 worked out at 7.61 µM; with HL-60 it was 3.23 µM; on Histone deacetylase 1 it was 11.6 µM; with HUVEC, 83.1 µM; with Jurkat it was 9.29 µM; against Histone deacetylase 8 it was 3.44 µM. In addition, half-maximal inhibition against Histone deacetylase 2 (IC50) was put at 12.3 µM. The Ratio IC50 turned out to be 1640 in the test listed under Homo sapiens and 12 in test [1].
